In ChEMBL document CHEMBL1138183, “Design, synthesis, and biological evaluation of isoquinoline-1,3,4-trione derivatives as potent caspase-3 inhibitors” (J Med Chem, 2006):
pIC50: −log10 of the molar value. The source made the active and inactive calls. No cut-off for these calls is given here. Peptide text beside a SMILES is read from it. * marks the point of attachment. Cbz = O=C(OCc1ccccc1)*; CH2F = FC*

Columns and labels:
Caspase-3 (Homo sapiens) = target: T1, Caspase-3 (Homo sapiens) (UniProt P42574); assay: Inhibition of caspase3 activity in camptothecin-induced apoptotic Jurkat T cells at 2 uM; type: functional, cell-based
T1 sequence (whole entry): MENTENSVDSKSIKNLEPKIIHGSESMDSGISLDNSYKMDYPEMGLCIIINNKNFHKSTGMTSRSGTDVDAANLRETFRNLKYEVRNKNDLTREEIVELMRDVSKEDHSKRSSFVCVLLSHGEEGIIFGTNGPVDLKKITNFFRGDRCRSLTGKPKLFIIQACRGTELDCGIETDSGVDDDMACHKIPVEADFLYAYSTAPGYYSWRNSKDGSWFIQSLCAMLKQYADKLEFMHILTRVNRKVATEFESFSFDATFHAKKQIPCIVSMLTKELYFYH
How it was run: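 Jurkat cells (1 × 10⁵ cells/mL) preincubated 30 min at 37 °C, given inhibitor for 2 h, then 2 µM camptothecin for 4 h. Lysed by freeze–thaw cycles, spun at 12000g. Lysate assayed with 100 µM Ac-DEVD-AMC in HEPES pH 7.0, sucrose, CHAPS and DTT. AMC fluorescence (ex 360/em 460 nm) read 20 min at room temperature, normalised to Bradford protein.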

Caspase-2 = target: T2, Caspase-2 (Homo sapiens, UniProt P42575); assay: Inhibition of caspase2
T2 sequence (P42575 whole entry): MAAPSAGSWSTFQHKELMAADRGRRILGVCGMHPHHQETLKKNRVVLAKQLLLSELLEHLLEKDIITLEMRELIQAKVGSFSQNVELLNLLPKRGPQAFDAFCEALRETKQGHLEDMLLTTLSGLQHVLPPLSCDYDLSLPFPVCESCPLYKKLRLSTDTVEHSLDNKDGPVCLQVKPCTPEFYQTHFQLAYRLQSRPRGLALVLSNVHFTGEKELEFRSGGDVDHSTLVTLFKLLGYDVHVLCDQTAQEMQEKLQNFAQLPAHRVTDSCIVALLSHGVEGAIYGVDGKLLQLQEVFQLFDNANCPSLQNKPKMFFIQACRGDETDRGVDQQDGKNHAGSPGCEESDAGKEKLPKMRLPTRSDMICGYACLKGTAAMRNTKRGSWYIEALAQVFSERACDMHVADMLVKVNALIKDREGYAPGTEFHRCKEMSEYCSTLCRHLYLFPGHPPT
How it was run: (§1)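 Enzymes (caspases 2, 6 and 7; proteasome, trypsin, thrombin, papain, calpain-I) preincubated with inhibitor 30 min in their own buffer at optimal pH. Substrates at 10–100 µM, assayed at 35 °C. pNA release followed at 405 nm for 1–3 min; initial hydrolysis rate taken.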

Calpain 1 = Calpain 1 (Homo sapiens, UniProt P07384); assay: Inhibition of calpain1; type: protein-complex assay; how it was run: as §1
Caspase-8 = Caspase-8 (Homo sapiens, UniProt Q14790); assay: Inhibition of caspase8
Caspase-6 = target: T3, Caspase-6 (Homo sapiens, UniProt P55212); assay: Inhibition of caspase6; how it was run: as §1
T3 sequence (P55212 whole entry): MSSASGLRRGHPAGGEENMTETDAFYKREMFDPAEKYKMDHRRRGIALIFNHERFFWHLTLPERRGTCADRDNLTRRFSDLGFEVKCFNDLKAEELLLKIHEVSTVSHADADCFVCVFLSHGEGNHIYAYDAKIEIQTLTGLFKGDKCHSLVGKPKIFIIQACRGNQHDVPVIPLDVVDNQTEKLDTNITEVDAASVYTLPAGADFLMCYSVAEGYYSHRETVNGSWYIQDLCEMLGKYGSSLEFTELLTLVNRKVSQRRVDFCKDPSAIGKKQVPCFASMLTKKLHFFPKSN

Caspase-3 = target: T4, Caspase-3 (Homo sapiens, UniProt P42574); assay: Inhibition of caspase3
T4 sequence (P42574 whole entry): T1 sequence (whole entry)

Papain = target: T5, Papain (Carica papaya, UniProt P00784); assay: Inhibition of papain; how it was run: as §1
T5 sequence (P00784 whole entry): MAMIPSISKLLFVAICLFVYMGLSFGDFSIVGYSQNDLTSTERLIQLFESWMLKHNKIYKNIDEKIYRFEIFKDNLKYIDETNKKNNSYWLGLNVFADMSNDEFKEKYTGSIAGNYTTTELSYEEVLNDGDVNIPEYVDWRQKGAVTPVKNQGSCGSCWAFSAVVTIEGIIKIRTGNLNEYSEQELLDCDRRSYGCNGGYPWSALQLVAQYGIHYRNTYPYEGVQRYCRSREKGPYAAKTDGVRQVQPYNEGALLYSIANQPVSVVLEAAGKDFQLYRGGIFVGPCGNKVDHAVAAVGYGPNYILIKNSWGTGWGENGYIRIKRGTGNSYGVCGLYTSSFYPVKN

Trypsin = Trypsin (Homo sapiens, UniProt P07477+P07478+P35030); assay: Inhibition of trypsin; type: protein assay; how it was run: as §1
Proteasome = assay: Inhibition of proteasome; type: subcellular; how it was run: as §1
Prothrombin = Prothrombin (Homo sapiens, UniProt P00734); assay: Inhibition of thrombin; how it was run: as §1
Caspase-7 = target: T6, Caspase-7 (Homo sapiens, UniProt P55210); assay: Inhibition of caspase7; how it was run: as §1
T6 sequence (P55210 whole entry): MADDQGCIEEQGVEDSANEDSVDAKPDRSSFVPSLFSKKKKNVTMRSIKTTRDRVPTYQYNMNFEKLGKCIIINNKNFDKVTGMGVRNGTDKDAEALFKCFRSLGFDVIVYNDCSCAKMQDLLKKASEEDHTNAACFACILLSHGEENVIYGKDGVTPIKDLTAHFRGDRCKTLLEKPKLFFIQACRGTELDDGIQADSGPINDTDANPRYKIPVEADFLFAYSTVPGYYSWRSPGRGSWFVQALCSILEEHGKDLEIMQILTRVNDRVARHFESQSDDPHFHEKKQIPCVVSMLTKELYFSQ

Rattus norvegicus = assay: Decrease in infarct volume of ischemic damage in transient MCA occlusion model of Sprague-Dawley rat at 1 mg/kg, sc; type: functional
How it was run: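 Male Sprague-Dawley rats (200–240 g); transient MCA occlusion for 1.5 h. Drug in DMSO given sc at 0.5 mL/kg, 5 min after occlusion start. Sacrifice at 24 h; 2 mm coronal slices stained with TTC. Infarct volume corrected by indirect method (contralateral minus intact ipsilateral area); n=8 per group, mean ± SE vs saline-treated animals, one-way ANOVA with Dunnett's test.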

Sequence of Caspase-8 (Q14790 217-374 limits assumed): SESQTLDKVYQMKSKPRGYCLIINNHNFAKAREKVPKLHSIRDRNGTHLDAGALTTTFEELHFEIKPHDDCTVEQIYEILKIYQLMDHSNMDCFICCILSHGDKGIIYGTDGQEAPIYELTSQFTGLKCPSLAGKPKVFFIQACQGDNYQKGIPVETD
Sequence of Caspase-8 (Q14790 385-479 limits assumed): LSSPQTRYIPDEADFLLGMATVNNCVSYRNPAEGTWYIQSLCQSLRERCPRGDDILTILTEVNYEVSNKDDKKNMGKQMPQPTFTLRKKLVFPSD
Sequence of Calpain 1 (P04632 whole entry): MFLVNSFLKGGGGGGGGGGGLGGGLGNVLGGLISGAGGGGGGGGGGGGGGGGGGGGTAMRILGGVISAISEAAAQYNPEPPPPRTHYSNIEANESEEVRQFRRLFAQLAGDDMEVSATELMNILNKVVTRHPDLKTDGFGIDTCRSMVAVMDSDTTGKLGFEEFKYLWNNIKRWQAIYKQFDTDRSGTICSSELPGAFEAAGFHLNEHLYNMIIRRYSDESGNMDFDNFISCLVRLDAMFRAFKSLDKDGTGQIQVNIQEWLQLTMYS
Sequence of Calpain 1 (P07384 whole entry): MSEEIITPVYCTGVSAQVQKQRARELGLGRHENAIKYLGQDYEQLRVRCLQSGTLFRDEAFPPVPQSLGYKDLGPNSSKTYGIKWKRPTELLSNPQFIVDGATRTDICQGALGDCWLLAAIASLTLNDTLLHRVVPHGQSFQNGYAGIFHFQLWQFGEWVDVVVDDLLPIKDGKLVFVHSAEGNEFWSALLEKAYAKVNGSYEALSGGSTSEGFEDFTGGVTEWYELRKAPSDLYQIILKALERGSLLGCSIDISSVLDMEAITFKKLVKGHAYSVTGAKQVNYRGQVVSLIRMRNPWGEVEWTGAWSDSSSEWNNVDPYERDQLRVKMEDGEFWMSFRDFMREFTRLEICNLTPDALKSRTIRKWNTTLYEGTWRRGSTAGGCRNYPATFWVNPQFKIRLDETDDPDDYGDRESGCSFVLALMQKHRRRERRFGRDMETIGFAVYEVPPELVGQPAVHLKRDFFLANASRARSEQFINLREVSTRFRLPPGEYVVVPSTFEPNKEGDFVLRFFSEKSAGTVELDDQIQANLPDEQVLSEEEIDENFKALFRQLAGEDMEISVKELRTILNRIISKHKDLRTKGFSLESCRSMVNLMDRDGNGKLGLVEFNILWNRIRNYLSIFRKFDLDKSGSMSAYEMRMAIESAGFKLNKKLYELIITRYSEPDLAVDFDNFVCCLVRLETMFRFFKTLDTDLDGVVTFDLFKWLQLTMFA

| SMILES | Activity (Caspase-3 (Homo sapiens)) | pIC50 (Caspase-2) | pIC50 (Calpain 1) | pIC50 (Caspase-8) | pIC50 (Caspase-6) | pIC50 (Caspase-3) | pIC50 (Papain) | IC50 (Trypsin) | pIC50 (Proteasome) | pIC50 (Prothrombin) | pIC50 (Caspase-7) | Activity (Rattus norvegicus) | Activity (Rattus norvegicus; route subcutaneous) |
| --- | --- | --- | --- | --- | --- | --- | --- | --- | --- | --- | --- | --- | --- |
| CC(=O)N[C@@H](CC(=O)O)C(=O)N[C@@H](CCC(=O)O)C(=O)N[C@H](C(=O)N[C@H](C=O)CC(=O)O)C(C)C | 3.4 RFU/µg/min |  |  |  |  |  |  |  |  |  |  |  |  |
| O=C(CCCl)Nc1ccc2c(c1)C(=O)C(=O)NC2=O |  | 6.28 | < 5.30 | 6.24 | 6.55 | 7.08 | < 5.30 | > 5000 nM | < 5.30 | < 5.30 | 6.86 |  |  |
| O=C1NC(=O)c2ccccc2C1=O |  | 5.82 | < 5.30 |  | 6.32 |  | < 5.30 | > 5000 nM | < 5.30 | < 5.30 | 6.41 | inactive |  |
| O=C1NC(=O)c2cc(NC(=O)c3ccc([N+](=O)[O-])cc3)ccc2C1=O |  | 5.25 | < 5.30 | 4.61 | 5.55 | 5.86 | < 5.30 | > 5000 nM | < 5.30 | < 5.30 | 5.57 |  |  |
| O=C(CCC(=O)N1CCCCC1)Nc1ccc2c(c1)C(=O)C(=O)NC2=O |  | 6.64 | < 5.30 | 6.54 | 6.91 | 7.60 | < 5.30 | > 5000 nM | < 5.30 | < 5.30 | 7.19 |  |  |
| COc1ccccc1NC(=O)CCC(=O)Nc1ccc2c(c1)C(=O)C(=O)NC2=O |  | 6.27 | < 5.30 | 6.08 | 6.86 | 6.95 | < 5.30 | > 5000 nM | < 5.30 | < 5.30 | 6.66 |  | 77% |
| O=C(O)CCC(=O)Nc1ccc2c(c1)C(=O)C(=O)NC2=O |  | 6.07 | < 5.30 | 5.95 | 6.70 | 7.17 | < 5.30 | > 5000 nM | < 5.30 | < 5.30 | 6.87 |  |  |
| CC(C)[C@H](NC(=O)OCc1ccccc1)C(=O)N[C@@H](C)C(=O)N[C@@H](CC(=O)O)C(=O)CF (Cbz-Val-Ala-Asp-CH2F) | 3.6 RFU/µg/min |  |  |  |  |  |  |  |  |  |  |  |  |
| CC(=O)OC(C(=O)Nc1cccc2c1C(=O)C(=O)NC2=O)c1ccccc1 (configuration not stated) |  | 6.63 | < 5.30 | 6.37 | 6.67 | 7.40 | < 5.30 | > 5000 nM | < 5.30 | < 5.30 | 7.20 |  |  |
